From ChEMBL document CHEMBL3734652, “Pyrrolo[3,4-c]pyridine-1,3(2H)-diones: A Novel Antimycobacterial Class Targeting Mycobacterial Respiration” (J Med Chem, 2015) come the findings set out here.

≈ marks a conversion by molar mass, not a printed value.

Series [1] has as its system Plasma. Kind of series: Drug metabolism in C57/BL6 mouse plasma assessed as formation of 7-Amino-2-benzyl-4-methyl-1,3-dioxo-2,3-dihydro-1H-pyrrolo-[3,4-c]pyridine-6-carboxylic Acid by LC-MS analysis in absence of NADPH. It is filed as ADME, cell-free.
The test system of series [2] is Mycobacterium tuberculosis. In words: Drug metabolism in supernatant of Mycobacterium tuberculosis assessed as formation of 7-Amino-2-benzyl-4-methyl-1,3-dioxo-2,3-dihydro-1H-pyrrolo-[3,4-c]pyridine-6-carboxylic Acid in absence of NADPH. It is filed as ADME, organism-based.
Series [3] deals with Mycobacterium tuberculosis. In words: Antimicrobial activity against GFP expressing recombinant Mycobacterium tuberculosis H37RvMA under 7H9 medium assessed as growth inhibition after 14 days by broth microdilution method. As to conditions: 336 h. It is filed as functional. On the technique in general: Broth dilution looks for growth in wells or tubes with falling amounts of substance.

The nature of series [4]: Kinetic solubility in FaSSIF at pH 6.5 after 2 hours at 25 degC by shake flask method. To be noted: read-out: Kinetic_solubility. It is filed as physicochemical.
Series [5] in a line: Metabolic stability in rat liver microsomes assessed as residual compound at 0.1 uM after 30 mins by LC-MS/MS method in presence or absence of NADPH. It is filed as ADME. As to conditions: read-out: Stability.
The nature of series [6]: Metabolic stability in mouse liver microsomes assessed as residual compound at 0.1 uM after 30 mins by LC-MS/MS method in presence or absence of NADPH. It counts as ADME. To be noted: read-out: Stability.
The subject of series [7] is Mycobacterium tuberculosis. Kind of series: Antimicrobial activity against clinical isolates of Mycobacterium tuberculosis SAWC 2371 Haarlem under 7H9 medium assessed as growth inhibition after 14 days by alamar blue assay. It counts as functional. As to conditions: 336 h. In general terms: Resazurin is reduced to fluorescent resorufin, in cell work by metabolically active cells.

Series [8] relates to Mycobacterium tuberculosis. In words: Antimicrobial activity against clinical isolates of Mycobacterium tuberculosis SAWC 3906 Atyp-beijing under 7H9 medium assessed as growth inhibition after 14 days by alamar blue assay. It is filed as functional. To be noted: 336 h.
Series [9] relates to Mycobacterium tuberculosis. Kind of series: Antimicrobial activity against GFP expressing recombinant Mycobacterium tuberculosis H37RvMA under GAST/Fe medium assessed as growth inhibition after 14 days by broth microdilution method. It counts as functional. As to conditions: 336 h.
The test system of a further series is Vero. In words: Cytotoxicity against African green monkey Vero cells assessed as cell viability by MTT assay. It is filed as cell-based. To be noted: Chlorocebus sabaeus. Summed up: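 VERO kidney epithelial cells from African green monkey were exposed to compounds at concentrations up to 100 μM, and IC₅₀ was reported.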
Background: Formazan colour is commonly taken as a measure of viable cells.

For series [10], the system named is Mycobacterium tuberculosis. Kind of series: Antimicrobial activity against clinical isolates of Mycobacterium tuberculosis SAWC 3385 Cas1/Delhi under 7H9 medium assessed as growth inhibition after 14 days by alamar blue assay. It is filed as functional. As to conditions: 336 h.
Series [11] concerns Mycobacterium tuberculosis. Kind of series: Antimicrobial activity against Mycobacterium tuberculosis H37RvMA under GAST/Fe medium assessed as growth inhibition after 14 days by alamar blue assay. It is filed as functional. As to conditions: 336 h. Summed up:
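Broth microdilution in GAST/Fe medium against fully virulent Mtb H37RvMa or its derived strains (cytochrome bd oxidase deletion ΔcydKO; qcrB Ala317Thr point mutant). Plates were incubated 14 days, growth was read by Alamar Blue, and MIC90 was taken as the potency value.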

Series [12] relates to Liver. Kind of series: Drug metabolism in BALB/c mouse liver microsomes assessed as formation of 7-Amino-2-benzyl-4-methyl-1,3-dioxo-2,3-dihydro-1H-pyrrolo-[3,4-c]pyridine-6-carboxylic Acid at 10 uM after 1 hr by LC-MS analysis in absence of NADPH. It counts as ADME.
The nature of series [13]: Metabolic stability in human liver microsomes assessed as residual compound at 0.1 uM after 30 mins by LC-MS/MS method in presence or absence of NADPH. It counts as ADME. As to conditions: read-out: Stability.
For another series, the system named is CHO. In words: Cytotoxicity against CHO cells assessed as cell viability by MTT assay. It counts as cell-based. To be noted: Cricetulus griseus.
For series [14], the system named is Liver. Kind of series: Drug level in BALB/c mouse liver microsomes treated with ethyl 7-Amino-2-benzyl-4-methyl-1,3-dioxo-2,3-dihydro-1Hpyrrolo[3,4-c]pyridine-6-carboxylate at 10 uM after 1 hr by LC-MS analysis in absence of NADPH. It counts as ADME.
The test system of series [15] is Mycobacterium tuberculosis. Kind of series: Drug level in supernatant of Mycobacterium tuberculosis treated with Ethyl 7-Amino-2-benzyl-4-methyl-1,3-dioxo-2,3-dihydro-1Hpyrrolo[3,4-c]pyridine-6-carboxylate in absence of NADPH. It is filed as ADME, organism-based.
Series [16] has as its system Liver. Kind of series: Drug level in BALB/c mouse liver microsomes treated with 7-Amino-2-benzyl-4-methyl-6-(3-methyl-1,2,4-oxadiazol-5-yl)-1H-pyrrolo[3,4-c]pyridine-1,3(2H)-dione at 10 uM after 1 hr by LC-MS analysis. It is filed as ADME.
The test system of series [17] is Plasma. In words: Drug metabolism in C57/BL6 mouse plasma treated with 7-Amino-2-benzyl-4-methyl-6-(3-methyl-1,2,4-oxadiazol-5-yl)-1H-pyrrolo[3,4-c]pyridine-1,3(2H)-dione by LC-MS analysis. It is filed as ADME, cell-free.
For series [18], the system named is Plasma. In words: Drug level in C57/BL6 mouse plasma treated with ethyl 7-Amino-2-benzyl-4-methyl-1,3-dioxo-2,3-dihydro-1Hpyrrolo[3,4-c]pyridine-6-carboxylate by LC-MS analysis in absence of NADPH. It is filed as ADME, cell-free.

In general, MIC90 refers to the lowest concentration that inhibits either 90% of growth or 90% of the strains tested, depending on the study. Usually IC50 stands for the point on the concentration scale where inhibition reaches its midpoint. For the compound `CCOC(=O)c1nc(C)c2c(c1N)C(=O)N(Cc1ccccc1)C2=O`, the Drug metabolism entry (in the series with Plasma [1]; in [2]; with Liver [12]) was “metabolite_detected” throughout. In addition, the MIC90 in [3] was more than 20 µM; in series [7] it was less than 0.08 µM; in series [8], less than 0.08 µM; in [9], 0.132 µM; in series [10] it was less than 0.08 µM; in [11], less than 0.156 µM. Further, the solubility kinetic at 2 h in [4] is less than 5 µM. Besides, the remaining at 0.5 h, 0.1 µM in [5] is 19%; in series [6], 18%; in series [13] it was 14%. Further, the IC50 in the series on Vero was more than 100 µM.

In the case of `Cc1nc(C(=O)O)c(N)c2c1C(=O)N(Cc1ccccc1)C2=O`, the IC50 with CHO is more than 100 µM. In series [4], the solubility kinetic at 2 h came to 177 µM (≈ 55.1 µg/mL). For the same compound, the remaining at 0.5 h, 0.1 µM in [5] was found to be 71%; in [6], 79%; in [13] it was 64%. The Drug metabolism entry (in the series with Liver [14]; in [15]; in the series on Liver [16]; in the series with Plasma [17]; in the series on Plasma [18]) was “metabolite_detected” throughout. In addition, the MIC90 in series [11] is 3.13 µM (≈ 0.974 µg/mL).
